KCNK9 block – KCNK9 potassium channel inhibitors, primary screen, HEK293 cells, thallium flux; FluxOR thallium flux fluorescence; active compounds read low; B-score at 10 µM; hit rate 1.2% among 310,000; AID 488922, 2010;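 active means ratio B-score over 3 SD below the library mean, with starting fluorescence within 5 SD of its mean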;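 further: negative B-score means less thallium flux so channel inhibition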
hERG protect – hERG rescue from dofetilide block, primary screen, cell-based, CHO-hERG, FluxOR thallium flux, dofetilide IC70; Voltage-gated inwardly rectifying potassium channel KCNH2 (Homo sapiens), Q12809; hit rate 0.51% among 310,000; dofetilide IC70 present; activation (rescue from dofetilide block), less the hit threshold, % at 10 µM;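 active means activation above the mean of controls blocked by dofetilide plus 5 SD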;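 further: thallium influx through hERG after potassium depolarization seen as dye fluorescence rise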
KCNQ1 act – potentiators or activators of KCNQ1 channel, primary screen, cell-based, thallium flux, high-throughput | Potassium voltage-gated channel subfamily KQT member 1 (Homo sapiens), P51787 | CHO-K1 KCNQ1, thallium flux FluxOR fluorescence; active compounds read high | B-score at 10 µM | hit rate 0.35% among 310,000;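 active means fluorescence ratio B-score, a plate-corrected score, at least three library SD, with initial intensity B-score within 5 SD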
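Material: CHO-K1 cells stably expressing KCNQ1. Medium: assay buffer for compound exposure, DMSO matched across wells. Reagent: K+/Tl+ depolarizing stimulus. Compound dosing: single-concentration screen. Times: 37 °C overnight plating, 90-min dark dye load, 20-min compound pretreatment. Technique: FluxOR Tl+ flux fluorescence.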
KCC2 mod – KCC2 cotransporter modulators, thallium flux, primary screen, cell-based, HEK293 KCC2, FluoZin-2 fluorescence, MLSMR; KCC2 cells, thallium flux FluoZin-2 fluorescence; B-score of Tl+ flux slope (higher = more flux/activation; lower = inhibition) at 10 µM; hit rate 2.2% among 190,000; Solute carrier family 12 member 5 (Homo sapiens), Q9H2X9;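 active means thallium flux slope and its plate-corrected score both differing from the plate sample mean at a set confidence after two filtering rounds, in either direction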;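 further: slope of fluorescence scaled to starting intensity during 10 to 20 s after thallium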
KCNK3 inh – human KCNK3 channel inhibitors, primary screen, CHO cells, FluxOR thallium flux, B-score. FluxOR fluorescence; active compounds read low. hit rate 0.84% among 340,000. Potassium channel subfamily K member 3 (Homo sapiens), O14649. B-score at 10 µM;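 active means B-score under library mean minus 4 SD, starting fluorescence ratio at most library mean plus 5 SD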;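 further: more negative B-score means stronger inhibition of thallium flux through KCNK3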
KCNQ1 block – inhibitors of human KCNQ1 channel, primary screen, cell-based, thallium flux, high-throughput; Potassium voltage-gated channel subfamily KQT member 1 (Homo sapiens), P51787; hit rate 1.3% among 310,000; B-score at 10 µM; CHO-K1 KCNQ1, FluxOR thallium flux fluorescence; active compounds read high;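 active means compounds whose thallium flux B-score, printed positive for inhibition, exceeds three library SD while starting fluorescence stays within three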;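 further: channel opened by potassium depolarization with thallium stimulus after 20 min compound exposure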
Starred values were filed as active, the others as inactive; i = inactive; . = no result shown; ! = not active in a repeat. Shown are actives, neighbours in structure and some others; about 4.1% of the full set was active somewhere.

SMILES	KCNK9 block	hERG protect	KCNQ1 act	KCC2 mod	KCNK3 inh	KCNQ1 block
Cc1cc(NC(=S)N(Cc2ccc(Br)cc2)Cc2ccc(C(=O)O)cc2)ccc1Cl	-6.84*	-21.5	i	-2.22	i	i
Cc1cc(C=C2C(=O)c3ccccc3C2=O)c(C)n1C	i	-5.2	i	-0.203	i	i
O=C(/C=C/c1ccccc1)NCCCNC(=O)/C=C/c1ccccc1	i	-3.6	i	-2.02	i	i
O=C(COc1ccc(Cl)cc1Cl)NNC(=S)NCc1ccco1	i	-9.1	i	3.7	i	i
COc1cc([N+](=O)[O-])cc(/C=C2/SC(=S)N(Cc3ccccc3)C2=O)c1O	i	-10.4	i	.	i	9*
Cc1ccc(C(=O)N2[C@@H]3CN(C)C(=O)[C@@]2(C)[C@H]2C(=O)N(C)C(=O)[C@@H]32)cc1	.	.	.	.	i	.
CCCSc1nc(N)cc(=O)[nH]1	i	4.7*	i	-0.215	i	i
CC1(C)CC(=O)C(C2(O)C(=O)N(Cc3ccccc3)c3ccccc32)CO1 (centres undefined)	i	-6.3	i	.	i	i
O=c1[nH]c2ccccc2c(O)c1-c1ccccc1	i	-9.6	i	0.0114	i	i
COC(=O)/C(=C/c1ccco1)NC(=O)c1ccccc1	i	-4.2	i	0.0511	i	i
Cc1cccc(N2CCN(CC(O)COc3ccc(Cl)cc3)CC2)c1 (centres undefined)	i	-9.6	i	.	i	i
O=[N+]([O-])c1ccc(N2CCC(=NOCc3ccc(Cl)cc3)CC2)cc1	i	-17.7	i	-0.563	i	6*
O=C(c1ccco1)N1CCN(C(=O)c2ccc(COc3ccc4c(c3)CCC4)o2)CC1	-8.04*	-1.3	i	-0.848	i	i
Cc1c(NC(=O)CCc2ccc(S(=O)(=O)N3CCOCC3)cc2)c(=O)n(-c2ccccc2)n1C	.	.	.	.	i	.
CCOC(=O)CN1C=C(c2ccc3ccccc3n2)C(C[N+](=O)[O-])c2ccccc21 (centres undefined)	i	-26.1	i	-1.85	i	11*
CCOCCCNC(=O)/C(C#N)=C/c1ccc([N+](=O)[O-])o1	i	-10.7	i	0.0176	i	6*
O=C(c1cccc(-c2nnc(-c3ccccc3)o2)c1)N1CCCCCC1	i	-17.7	i	-2.23	i	i
O=C(NCC1COc2ccccc2O1)c1cc(S(=O)(=O)N2CCOCC2)c(Cl)cc1Cl (centres undefined)	.	.	.	.	i	.
O=C(CCc1ccccc1Cl)Nc1ccc(S(=O)(=O)N2CCOCC2)cc1	i	7.0*	i	.	i	i
CC(=O)OCCNc1cc(Sc2nc3ccccc3[nH]2)c2nonc2c1[N+](=O)[O-]	-8.08*	-33.3	i	-0.594	i	7*
CC(=O)Nc1c(I)c(NC(C)=O)c(I)c(C(=O)O)c1I	i	-2.8	i	10.3*!	i	i
CCN(CC)C(=O)COc1ccc(N(C)S(=O)(=O)c2ccc(NC(C)=O)cc2)cc1	i	-8.9	i	0.00439	i	i
COc1ccc(C(=O)c2sc(Nc3ccccc3)c(C(=O)Nc3ccc(OC)c(OC)c3)c2N)cc1	i	-16.1	i	-0.284	i	7*
CC(C)CC(=O)Nc1ccccc1-c1nnn(CC(=O)N2CCc3ccccc3C2)n1	i	-15.7	i	-3.81*	i	i
O=C(OC(C(=O)c1c[nH]c2ccccc12)c1ccccc1)c1cnccn1 (centres undefined)	i	-13.0	i	.	i	i
SMILES	KCNK9 block	hERG protect	KCNQ1 act	KCC2 mod	KCNK3 inh	KCNQ1 block
CCNS(=O)(=O)c1ccc(NC(=O)CC(C)c2ccccc2)cc1 (centres undefined)	i	-8.0	i	0.14	i	i
C/C(=C/CCC(C)[C@H]1CC[C@@]2(C)C3=C(CC[C@]12C)[C@@]1(C)CCC(=O)C(C)(C)[C@@H]1CC3)C(=O)O (some centres undefined)	i	39.1*	26*	0.755	i	i
O=C(NCc1ccccn1)C1CCN(Cc2cccc(OCc3ccccc3)c2)CC1	i	-5.8	8*	-0.0775	i	i
CN(Cc1ncc[nH]1)C(=O)CC1C(=O)NCCN1Cc1c(F)cccc1Cl (centres undefined)	i	-3.3	i	0.0377	i	i
Cc1cccc(NC(=S)NNC(=O)c2csc3c2CCCC3)c1	i	-9.2	i	20.8*	i	i
Cc1c(N2C(=O)/C(=C\C3CC=CCC3)SC2=S)c(=O)n(-c2ccccc2)n1C (centres undefined)	i	-11.8	i	-0.458	i	i
O=C(Nc1cc(Sc2nc3ccccc3s2)cc([N+](=O)[O-])c1)c1ccccc1	i	-22.8	i	-0.523	i	11*
Cc1cc(C)c(C(=O)COC(=O)Cn2nc(-c3ccccc3)oc2=O)cc1C	.	.	.	.	i	.
CCc1ccc(-c2nc(CSCC(=O)N3CCN(c4ccccn4)CC3)c(C)o2)cc1	i	-33.0	i	.	i	i
O=C(NC(=S)Nc1ccc(N2CCCCC2)cc1)c1cccs1	i	-4.3	9*	.	i	i
C/C(=N\OCC(=O)Nc1ccc(OC(F)(F)F)cc1)c1ccc2c(c1)OCCO2	i	-5.8	10*	0.13	i	i
c1ccc(C(c2ccccc2)N2CCN(C(c3ccccn3)c3nnnn3C3CCCC3)CC2)cc1 (centres undefined)	-15.3*	-12.7	i	2.3	i	i
CCN(c1cccc(C)c1)S(=O)(=O)c1cnc[nH]1	i	5.3*	i	.	i	i
O=C1c2cccc3cccc(c23)C(=O)C1(O)O	i	8.0*	i	.	i	i
COC(=O)c1cc2sccc2n1Cc1nc(-c2ccc(Cl)cc2)oc1C	i	-1.6	i	.	i	i
O=C(CSc1ncn[nH]1)NCc1ccc(Cl)cc1	i	-10.1	i	.	i	i
COc1ccc(-n2c(-c3ccc(Br)cc3)c[n+]3c2CCc2ccccc2-3)cc1	i	-25.4	i	-0.194	i	10*
CC(C)N(Cc1ccccc1)C(=O)Cn1c(=O)cnc2ccccc21	i	-7.3	i	0.558	i	i
Cc1ccc(S(=O)(=O)c2c(N)n(NC(=O)c3ccccc3C)c3nc4ccccc4nc23)cc1	i	-16.7	i	-0.829	-8.79*	i
O=C(NC1CC1)c1cc(Cl)ccc1[N+](=O)[O-]	i	-10.8	i	-0.231	i	i

Screens (PubChem BioAssay)
